Experimental data pooled from the literature.
Lines come from different studies, so protocols differ.

CC1=C2C[C@H]3[C@@H](CC[C@@H]4C[C@H](NS(C)(=O)=O)CC[C@@]43C)[C@@H]2CC[C@@]2(C1)O[C@@H]1C[C@H](C)CN[C@H]1[C@H]2C
IC50 (MB002; cell growth or viability; 7 days): > 10 µM

COC(=O)c1cc(-c2cccc(NC(=O)Nc3cccc(C#N)c3)c2)on1
MIC (Mycobacteroides chelonae; microbial growth, broth dilution; ATCC35752; 48 h): > 64 mg/L

O=c1c2ccccc2nc(/C=C/c2ccc(C(F)(F)F)cc2)n1-c1cccc(O)c1
MIC (Enterococcus faecium; microbial growth, broth dilution; NCTC7171): 32 mg/L

COc1cc(C(=O)NC2CCN(C)CC2)c(F)cc1Nc1ncc2c(n1)N(C1CCCC1)CC(F)(F)C(=O)N2C
IC50 (MB002; cell growth or viability; 7 days): 0.0136 µM

COC(=O)c1cc(-c2cccc(NC(=O)Nc3ccccc3F)c2)on1
MIC (Mycobacteroides chelonae; microbial growth, broth dilution; ATCC35752; 48 h): > 64 mg/L

O=C(O)c1cc(Cl)ccc1-c1ccc(Cl)cc1C(=O)Nc1ccc2c(c1)Cc1ccccc1-2
EC50 (Trypanosoma brucei; parasite growth, resazurin; 72 h): 28.5 µM

CCCCCCNC(=S)Nc1cccc(-c2cc(C(=O)OC)no2)c1
MIC (Mycobacteroides chelonae; microbial growth, broth dilution; ATCC35752; 48 h): > 64 mg/L

COc1cc(OC)c(C=C2C(O)=Nc3ccccc32)c(OC)c1
IC50 (MB002; cell growth or viability; 7 days): 0.0585 µM

O=c1c2ccccc2nc(/C=C/c2ccco2)n1-c1cccc(O)c1
MIC (Enterococcus faecium; microbial growth, broth dilution; NCTC7171): > 128 mg/L

N.N.[Cl][Pt][Cl]
IC50 (CCD 19Lu; cell growth or viability; 48 h): 84.4 µM

O=C(O)c1ccc(/C=C/c2nc3ccccc3c(=O)n2-c2cccc(O)c2)cc1
MIC (Enterococcus faecium; microbial growth, broth dilution; NCTC7171): 64 mg/L

CO[C@H]1/C=C/O[C@@]2(C)Oc3c(C)c(O)c4c(O)c(c(/C=N/N5CCN(C)CC5)c(O)c4c3C2=O)NC(=O)/C(C)=C\C=C\[C@H](C)[C@H](O)[C@@H](C)[C@@H](O)[C@@H](C)[C@H](OC(C)=O)[C@@H]1C
MIC (Mycobacteroides chelonae; microbial growth; 72 h): < 0.78 µM
